Screening results as filed in PubChem BioAssay.
This is a sample that favours compounds with a hit; in the whole collection about 3.8% have one here.
hERG protect = compounds protecting human hERG from proarrhythmic drug block; Q12809; CHO-hERG, FluxOR thallium flux, dofetilide IC70 present; activation (rescue from dofetilide block), less the hit threshold, % at 10 µM; 0.51% of 310,000 active; AID 1511;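 active means activation above the mean of controls blocked by dofetilide plus 5 SD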;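 further: thallium influx through hERG after potassium depolarization seen as dye fluorescence rise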
KCNK9 inh = inhibitors of human KCNK9 two-pore domain potassium channel; Q9NPC2; HEK293 KCNK9, FluxOR thallium flux fluorescence; hits give low values; B-score at 10 µM; 1.2% of 310,000 active; AID 488922;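 active means ratio B-score over 3 SD below the library mean, with starting fluorescence within 5 SD of its mean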;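 further: negative B-score means less thallium flux so channel inhibition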
KCNK3 block = human KCNK3 channel inhibition, primary screen | 0.84% of 340,000 active | B-score at 10 µM | O14649 | AID 602410 | CHO-KCNK3 thallium flux, FluxOR fluorescence; hits give low values;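 active means B-score under library mean minus 4 SD, starting fluorescence ratio at most library mean plus 5 SD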;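 further: more negative B-score means stronger inhibition of thallium flux through KCNK3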
KCNQ1 inh = human KCNQ1 channel inhibition | AID 2642 | 1.3% of 310,000 active | P51787 | B-score at 10 µM | CHO-K1 KCNQ1, FluxOR thallium flux fluorescence; hits give high values;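 active means compounds whose thallium flux B-score, printed positive for inhibition, exceeds three library SD while starting fluorescence stays within three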;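 further: channel opened by potassium depolarization with thallium stimulus after 20 min compound exposure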
KCNQ1 act = human KCNQ1 channel potentiation or activation. P51787. B-score at 10 µM. 0.35% of 310,000 active. AID 2648. CHO-K1 KCNQ1, thallium flux FluxOR fluorescence; hits give high values;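 active means fluorescence ratio B-score, a plate-corrected score, at least three library SD, with initial intensity B-score within 5 SD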
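Test system: CHO-K1 cells stably expressing KCNQ1 / Medium: assay buffer / Also added: depolarizing K+/Tl+ stimulus, K2SO4 and Tl2SO4 each 12.5 mM in 5x stock / Incubation: 90 min dye loading and 20 min compound exposure, both at room temperature / Signal: thallium influx via FluxOR fluorescence, kinetic imaging / Evaluation: B score of baseline-normalized fluorescence ratio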
Kir21 inh = inhibitors of mouse Kir2.1 inward-rectifier potassium channel; HEK293-Kir2.1, FluxOR thallium flux fluorescence; hits give low values; B-score at 10 µM; 0.85% of 310,000 active; AID 1672;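 active means fluorescence ratio B-score at or below minus 3 SD of library scores, with starting-brightness B-score within 2 SD, cut at about -4.2 in these data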;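 further: channel flux triggered by added potassium and thallium sulfate stimulus; B-score of peak minus minimum fluorescence over baseline after thallium stimulus; more negative B-score means stronger Kir2.1 block with less thallium influx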
Target sequence (P35561 whole entry, looked up): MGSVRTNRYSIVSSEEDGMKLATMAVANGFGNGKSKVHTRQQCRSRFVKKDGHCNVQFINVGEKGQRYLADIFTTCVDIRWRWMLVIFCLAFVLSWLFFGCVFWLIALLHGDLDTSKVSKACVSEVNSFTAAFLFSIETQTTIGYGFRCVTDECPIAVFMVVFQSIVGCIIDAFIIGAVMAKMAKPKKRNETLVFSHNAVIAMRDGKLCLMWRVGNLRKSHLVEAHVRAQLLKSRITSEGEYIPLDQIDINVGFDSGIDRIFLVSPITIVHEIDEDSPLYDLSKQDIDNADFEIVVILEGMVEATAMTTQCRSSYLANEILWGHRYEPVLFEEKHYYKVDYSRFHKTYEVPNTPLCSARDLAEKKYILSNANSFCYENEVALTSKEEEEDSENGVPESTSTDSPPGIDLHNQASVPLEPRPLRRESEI
KCNK3 confirm = human KCNK3 channel inhibition, confirmation assay; CHO-KCNK3 thallium flux, FluxOR fluorescence; 0% buffer, 100% carvedilol maximal block; ratio percent of control, % at 10 µM; shares compounds with KCNK3 block; 99% of 2,400 active;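 active means ratio percent of control, averaged over triplicates, above buffer control mean plus 5 SD, cut at about 64% in these data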;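 further: ratio is the fluorescence rise from min to max over baseline after thallium stimulus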
KCNK3 uninduced = counter-screen for KCNK3 inhibitors: effect in non-induced cells | shares compounds with KCNK3 block | non-induced KCNK3 parental cells, FluxOR thallium flux; hits give low values | thallium flux ratio (lower = more inhibition) at 10 µM | 40% of 2,400 active | AID 651747;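 active means thallium flux ratio, averaged over three wells, more than 5 SD below the buffer control mean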;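 further: host cells are CHO cells without KCNK3 induction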
Hits are given with their value; - = inactive; . = not tested or not shown.

SMILES | hERG protect | KCNK9 inh | KCNK3 block | KCNQ1 inh | KCNQ1 act | Kir21 inh | KCNK3 confirm | KCNK3 uninduced
Cc1cccc(C)c1NC(=O)CN(C)CC(=O)Nc1ccc(F)c(Cl)c1 | - | - | -12 | - | - | - | 82 | -
CSc1ccc(S(=O)(=O)N(CC(=O)NN=C2CCN(C)CC2)c2ccc(C)cc2)cc1 | - | - | - | - | - | - | . | .
COc1nc2ccccc2nc1N1CCN(c2ccc(F)cc2)CC1 | - | - | -9.82 | - | - | - | 112.7 | -
O=C(Nc1cccc(-c2nnc(-c3ccccc3)o2)c1)C1CC1 | - | - | -9.84 | - | - | - | 112.3 | -
CCCCn1c(C)cc(C)c(S(=O)(=O)c2ccccc2C)c1=O | - | - | - | - | - | - | . | .
COc1cccc(NC(=S)NNC(=O)c2ccccc2OC(F)F)c1 | - | - | - | - | - | - | . | .
CC[C@H](C)[C@H](NC(=O)c1ccccc1)C(=O)Nc1ccc(S(=O)(=O)Nc2cc(C)nc(C)n2)cc1 | - | - | - | - | - | - | . | .
CCC(C)n1c(/C=C/c2ccccc2)nc2ccccc21 (centres undefined) | - | - | -9.8 | - | - | - | 88 | -
CN(c1ccccc1)S(=O)(=O)c1cccc(NC(=O)c2ccc3ncsc3c2)c1 | - | -7.1 | -9.5 | - | - | - | 130 | 0.14
Nc1ccc(C(=O)N2N=C(c3ccccc3)CC2(O)C(F)(F)F)cc1 (centres undefined) | - | - | - | - | - | - | . | .
O=C(O)c1ccccc1C(=O)Nc1ccc(Br)c2cccnc12 | - | - | - | - | - | - | . | .
CC(Sc1nc2ccccc2c(=O)n1C)C(=O)Nc1ccc2c(c1)OCCO2 (centres undefined) | . | . | - | . | . | . | . | .
CN(c1ccccc1)S(=O)(=O)c1cccc(NC(=O)c2cc(=O)c3ccccc3o2)c1 | - | - | -10.2 | - | - | - | 136.7 | -
O=C(Nc1cccc(-c2nc3ccccc3c(=O)o2)c1)c1ccccc1 | - | - | -8.7 | - | - | - | 108 | 0.16
Cc1cc(C)c2nc(-c3cccc(Cl)c3)c(C)c(C(=O)N3CCOCC3)c2c1 | - | -7.37 | -9.55 | - | - | - | 121.7 | 0.15
Cc1cc(C)n(Cc2cccc(C(=O)N/N=C/c3cccnc3)c2)n1 | - | - | - | - | - | - | . | .
CCC(C(=O)NCCN1CCOCC1)n1nc(C)n2c(cc3sccc32)c1=O (centres undefined) | - | - | - | - | - | - | . | .
NC(=O)c1ccc(SCC(=O)OCC(=O)N2CCCC2=O)c([N+](=O)[O-])c1 | - | - | - | - | - | - | . | .
COCCOc1nc2c(c(=O)n(C)c(=O)n2C)n1Cc1cccc(OC)c1 | - | - | -11 | - | - | - | 66.0 | -
COc1ccc(Br)cc1CN(C)CC(=O)NCCc1ccccc1 | - | - | -10.2 | - | - | -5.54 | 101.7 | -
CCCCOc1ccc(OCCNS(=O)(=O)N(C)C)cc1 | - | - | - | - | - | - | . | .
CC(Cc1ccccc1)NC(=O)CC(c1ccccc1)c1ccccc1O (centres undefined) | - | - | - | - | - | - | . | .
CCOC(=O)Cc1csc(NC(=O)COc2c(C)cccc2C)n1 | - | - | -13.4 | - | - | - | 92.7 | -
COc1cccc(-c2cc(C(=O)N3CCCc4ccccc43)no2)c1 | - | - | -12.1 | - | - | - | 114.7 | -
O=C(COc1ccccc1Cc1ccccc1)NCCCN1CCOCC1 | - | - | - | - | - | - | . | .
SMILES | hERG protect | KCNK9 inh | KCNK3 block | KCNQ1 inh | KCNQ1 act | Kir21 inh | KCNK3 confirm | KCNK3 uninduced
CCN(CC)c1ccc(NC(=O)CN(C)Cc2cccs2)cc1 | - | - | - | - | - | - | . | .
CN1C(=O)c2cccc3c(Cl)ccc(c23)C1=O | - | - | - | - | - | - | . | .
CN(Cc1ccccc1)C(=O)COC(=O)C1CCN(S(=O)(=O)c2ccc3c(c2)OCCO3)CC1 | - | - | - | - | - | - | . | .
COC(=O)C1=C(Cn2cnc3ccccc32)NC(=O)NC1c1cc(C)ccc1C (centres undefined) | - | - | - | - | - | - | . | .
N#CCC(=O)N/N=C/c1c(-c2ccccc2)n(-c2ccccc2)c2ccccc12 | - | - | -9.63 | - | - | - | 97.3 | -
COc1cc(NC(=O)c2ccccc2Cl)c2ncccc2c1 | - | - | -9.12 | - | - | - | 119.3 | 0.151
Cc1cc2c(Nc3ccc(C(=O)O)cc3)ncnc2s1 | - | - | -10 | - | - | - | 62 | -
Cc1onc(-c2ccccc2)c1C(=O)Nc1sc2c(c1C#N)CCC2 | - | - | - | - | - | - | . | .
C(=N\N(c1ccccc1)c1ccccc1)/c1ccccn1 | - | - | -9.88 | - | - | - | 132.7 | 0.124
CCOC(=O)Cc1nn(Cc2ccccc2)c(=O)c2ccccc12 | - | - | -9.9 | - | - | - | 109 | 0.15
CCOC(=O)c1cc(-c2ccccc2)sc1NC(=O)C(C)C | - | - | - | - | - | - | . | .
N#Cc1cn(CCCOc2ccccc2)c2ccccc12 | - | - | -9.47 | - | - | - | 115.0 | 0.14
O=C(Nc1cc(S(=O)(=O)N2CCCCC2)ccc1N1CCOCC1)c1ccc(F)cc1 | . | . | - | . | . | . | . | .
CN(CC(=O)Nc1ccccc1C(=O)NC1CC1)Cc1ccccc1F | . | . | - | . | . | . | . | .
COc1cc(C(=O)Nc2cccc(-c3nnc(-c4ccco4)o3)c2)ccc1OC(C)=O | - | - | -9.5 | - | - | - | 113 | -
CN(C(=O)COC(=O)c1ccccc1Cc1ccccc1)C1CCS(=O)(=O)C1 (centres undefined) | - | - | - | - | - | - | . | .
O=C(N/N=C/c1cccs1)c1ccccn1 | - | - | - | - | - | - | . | .
CCCN(CC1CC1)c1nc(C)nc(Nc2c(Cl)cc(Cl)cc2Cl)c1Cl | - | - | - | - | - | - | . | .
COc1ccc(OC)c(/C=C2/Sc3ccccc3C2=O)c1 | - | -7.17 | -10.5 | - | - | - | 109.7 | 0.117
CCCNC(=O)CSc1nnc(-c2ccc(F)cc2)o1 | - | - | - | - | - | - | . | .
Cc1ccc(C)c(CSC2=NCCN2S(=O)(=O)c2ccccc2)c1 | - | -7.94 | -11.2 | - | - | - | 128.7 | 0.15
COCc1c(C(=O)N2CCc3ccccc32)oc2ccccc12 | - | - | -10.6 | - | - | - | 86.3 | -
CCOC(=O)c1ccccc1NC(=O)c1c(O)c2ccccc2n(CC)c1=O | - | - | -9.5 | - | - | - | 112 | -
